# From ChEMBL document CHEMBL2169868, “Flavone-based novel antidiabetic and antidyslipidemic agents” (J Med Chem, 2012)
# Experiments:
# Rattus norvegicus [1] = experiment: AUC in Sprague-Dawley rat at 25 mg/kg, po by LC-MS/MS method; details: in vivo
# Syrian golden hamster [2] = experiment: Antidyslipidemic activity in high fructose and high-fat diet fed dyslipidemic Syrian golden hamster model assessed as reduction in NEFA level at 30 mg/kg/day, po for 7 day, po; assay type: functional, Mesocricetus auratus; set-up: scale not given: the % may be the effect or the level left
# How it was run: (§1)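 Syrian golden hamsters fed high-fructose high-fat diet; oral dosing in 1% gum acacia at 10, 30, 100 mg/kg (or 25 mg/kg) for 7 days, sham control given vehicle; plasma TG, cholesterol, LDL-C, HDL-C, glycerol and NEFA (kits), lipoprotein lipase activity and body weight; % change versus HFD control, six hamsters per group.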
# Mus musculus [3] = experiment: Antidiabetic activity in diabetic C57BL/KsJ db/db mouse model assessed as reduction in postprandial glucose level in hyperglycemia at 25 mg/kg, po measured 2 hrs post dose; assay type: functional; set-up: scale not given: the % may be the effect or the level left
# How it was run: (§2)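 db/db mice (C57BL/KsJ, 12−18 weeks, 40−50 g; selected by glucose 200−350 mg/dL) dosed orally daily for 10 consecutive days at 1, 3, 10, 25 or 50 mg/kg; postprandial blood glucose profile recorded on day 6 with food access interrupted; mean % change versus vehicle in 5 animals per group; Student t test.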
# [4] = Plasma clearance in Sprague-Dawley rat at 25 mg/kg, po by LC-MS/MS method; assay type: ADME, organism-based; set-up: dose 25 mg/kg, route oral
# How it was run: (§3)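 Male Sprague−Dawley rats given a single 25 mg/kg oral dose (aqueous 0.5% methyl cellulose suspension for one compound). Blood drawn from 0.08 to 48 h. LC-MS/MS, linear range 0.78−400 ng/mL.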
# Rattus norvegicus [5] = experiment: AUC in Sprague-Dawley rat at 2.5 mg/kg, iv by LC-MS/MS method; details: in vivo
# [6] = Volume of distribution in Sprague-Dawley rat at 2.5 mg/kg, iv by LC-MS/MS method; assay type: ADME, organism-based; set-up: dose 2.5 mg/kg, route intravenous; details: in vivo
# How it was run: (§4)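 Male Sprague−Dawley rats given a single 2.5 mg/kg iv dose; one formulation was DMF/PG/water (2:4:4), 0.2 μ filtered. Blood drawn from 0.08 to 48 h. Plasma assayed by LC-MS/MS with linear range 0.78−400 ng/mL.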
# Mus musculus [7] = experiment: Antidiabetic activity in diabetic C57BL/KsJ db/db mouse model assessed as reduction in postprandial glucose level in hyperglycemia at 1 mg/kg, po measured 2 hrs post dose; assay type: functional; set-up: scale not given: the % may be the effect or the level left
# How it was run: as §2
# Syrian golden hamster [8] = experiment: Antidyslipidemic activity in high fructose and high-fat diet fed dyslipidemic Syrian golden hamster model assessed as reduction in body weight at 25 mg/kg/day for 7 days; assay type: functional, Mesocricetus auratus; set-up: scale not given: the % may be the effect or the level left
# How it was run: as §1
# Syrian golden hamster [9] = experiment: Reduction in body weight in high fructose and high-fat diet fed dyslipidemic Syrian golden hamster model at 30 mg/kg/day, po for 7 days; assay type: functional, Mesocricetus auratus; set-up: scale not given: the % may be the effect or the level left
# How it was run: (§5)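 HFD-fed Syrian golden hamsters, six per group, fed a high-fructose diet. Oral dosing in 1% gum acacia for 7 days. Sham group received vehicle. Plasma TG was measured and body weight tracked. Results given as % change versus HFD control.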
# Mus musculus [10] = experiment: Antidiabetic activity in diabetic C57BL/KsJ db/db mouse model assessed as improvement in glucose tolerance in hyperglycemia at 100 mg/kg, po measured 2 hrs post dose; assay type: functional
# [11] = Mean residence time in Sprague-Dawley rat at 25 mg/kg, po by LC-MS/MS method; assay type: ADME, organism-based; set-up: dose 25 mg/kg, route oral; details: in vivo
# How it was run: as §3
# Mus musculus [12] = experiment: Antidiabetic activity in diabetic C57BL/KsJ db/db mouse model assessed as improvement in glucose tolerance in hyperglycemia at 25 mg/kg, po measured 2 hrs post dose; assay type: functional
# Mus musculus [13] = experiment: Antidiabetic activity in diabetic C57BL/KsJ db/db mouse model assessed as reduction in postprandial glucose level in hyperglycemia at 10 mg/kg, po measured 2 hrs post dose; assay type: functional; set-up: scale not given: the % may be the effect or the level left
# How it was run: as §2
# Syrian golden hamster [14] = experiment: Antidyslipidemic activity in high fructose and high-fat diet fed dyslipidemic Syrian golden hamster model assessed as reduction in glycerol level at 30 mg/kg/day, po for 7 day, po; assay type: functional, Mesocricetus auratus; set-up: scale not given: the % may be the effect or the level left
# How it was run: as §1
# Mus musculus [15] = experiment: Antihyperglycemic activity in diabetic C57BL/KsJ db/db mouse model assessed as reduction in plasma insulin level in hyperglycemia at 25 mg/kg, po qd for 10 days; assay type: functional; set-up: scale not given: the % may be the effect or the level left
# How it was run: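 db/db mice dosed orally every day for 10 days. On day 11, retro-orbital blood was drawn and plasma insulin measured. Mean % change versus vehicle-treated control, 5 mice per group; Student t test.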
# Mus musculus [16] = experiment: Antidyslipidemic activity in diabetic C57BL/KsJ db/db mouse model assessed as increase in plasma HDL-cholesterol level at 25 mg/kg, po qd for 10 days; assay type: functional
# How it was run: (§6)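 db/db mice (blood glucose 200−350, TG 170−250, cholesterol 170−250, HDL-C 32−40 mg/dL) dosed orally at 25 mg/kg daily for 10 days; retro-orbital blood taken on day 11 for plasma TG, cholesterol and HDL-C (and HDL-C/CHOL ratio); mean % change versus vehicle control, 5 mice per group; Student t test.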
# Mus musculus [17] = experiment: Antidyslipidemic activity in diabetic C57BL/KsJ db/db mouse model assessed as reduction in plasma triglyceride level at 25 mg/kg, po qd for 10 days; assay type: functional; set-up: scale not given: the % may be the effect or the level left
# How it was run: as §6
# Syrian golden hamster [18] = experiment: Antidyslipidemic activity in high fructose and high-fat diet fed dyslipidemic Syrian golden hamster model assessed as increase in lipoprotein lipase level at 30 mg/kg/day, po for 7 day, po; assay type: functional, Mesocricetus auratus
# How it was run: as §1
# [19] = Cmax in Sprague-Dawley rat at 2.5 mg/kg, iv by LC-MS/MS method; assay type: ADME, organism-based; set-up: dose 2.5 mg/kg, route intravenous; details: in vivo
# How it was run: as §4
# Syrian golden hamster [20] = experiment: Antidyslipidemic activity in high fructose and high-fat diet fed dyslipidemic Syrian golden hamster model assessed as increase in HDL-cholesterol level at 10 to 100 mg/kg/day for 7 days; assay type: functional, organism-based; details: Mesocricetus auratus
# How it was run: as §1
# Syrian golden hamster [21] = experiment: Antidyslipidemic activity in high fructose and high-fat diet fed dyslipidemic Syrian golden hamster model assessed as reduction in triglyceride level at 30 mg/kg/day, po for 7 day, po; assay type: functional, Mesocricetus auratus; set-up: scale not given: the % may be the effect or the level left
# How it was run: as §5
# Syrian golden hamster [22] = experiment: Antidyslipidemic activity in high fructose and high-fat diet fed dyslipidemic Syrian golden hamster model assessed as increase in HDL-cholesterol level at 30 mg/kg/day, po for 7 day, po; assay type: functional, Mesocricetus auratus
# How it was run: as §1
# Syrian golden hamster [23] = experiment: Antidyslipidemic activity in high fructose and high-fat diet fed dyslipidemic Syrian golden hamster model assessed as reduction in cholesterol level at 10 mg/kg/day, po for 7 day, po; assay type: functional, Mesocricetus auratus; set-up: scale not given: the % may be the effect or the level left
# How it was run: as §1
# Syrian golden hamster [24] = experiment: Antidyslipidemic activity in high fructose and high-fat diet fed dyslipidemic Syrian golden hamster model assessed as reduction in triglyceride level at 10 to 100 mg/kg/day for 7 days; assay type: functional, organism-based; details: Mesocricetus auratus
# How it was run: as §1
# Syrian golden hamster [25] = experiment: Antidyslipidemic activity in high fructose and high-fat diet fed dyslipidemic Syrian golden hamster model assessed as reduction in cholesterol level at 30 mg/kg/day, po for 7 day, po; assay type: functional, Mesocricetus auratus; set-up: scale not given: the % may be the effect or the level left
# Syrian golden hamster [26] = experiment: Reduction in body weight in high fructose and high-fat diet fed dyslipidemic Syrian golden hamster model at 10 mg/kg/day, po for 7 days; assay type: functional, Mesocricetus auratus; set-up: scale not given: the % may be the effect or the level left
# How it was run: as §5
# Mus musculus [27] = experiment: Antidiabetic activity in diabetic C57BL/KsJ db/db mouse model assessed as improvement in glucose tolerance in hyperglycemia at 1 mg/kg, po measured 2 hrs post dose; assay type: functional
# Mus musculus [28] = experiment: Antidiabetic activity in diabetic C57BL/KsJ db/db mouse model assessed as improvement in glucose tolerance in hyperglycemia at 10 mg/kg, po measured 2 hrs post dose; assay type: functional
smiles,measurement,setting,value
CC(C)(C)NC[C@H](O)COc1ccc2c(=O)cc(-c3cc(OCc4ccccc4)cc(OCc4ccccc4)c3)oc2c1,AUC,Rattus norvegicus [1],1798.22 ng·h/mL
same,Activity,Syrian golden hamster [2],26.3%
same,Activity,Mus musculus [3],38.3%
same,CL/F,[4],62.5 mL/min/kg
same,AUC,Rattus norvegicus [5],666 ng·h/mL
same,Vd,[6],50.3 L/kg
same,Activity,Mus musculus [7],14.8%
same,Activity,Syrian golden hamster [8],14.3%
same,Activity,Syrian golden hamster [9],10.2%
same,Activity,Mus musculus [10],59.4%
same,MRT,[11],30.3 h
same,Activity,Mus musculus [12],44.6%
same,Activity,Mus musculus [13],28.8%
same,Activity,Syrian golden hamster [14],25.7%
same,Activity,Mus musculus [15],53.4%
same,Activity,Mus musculus [16],33.2%
same,Activity,Mus musculus [17],27.4%
same,Activity,Syrian golden hamster [18],31.2%
same,Cmax,[19],523 ng/mL
same,Activity,Syrian golden hamster [20],Dose-dependent effect
same,Activity,Syrian golden hamster [21],39.8%
same,Activity,Syrian golden hamster [22],21%
same,Activity,Syrian golden hamster [23],13.8%
same,Activity,Syrian golden hamster [24],Dose-dependent effect
same,Activity,Syrian golden hamster [25],27.2%
same,Activity,Syrian golden hamster [26],7.38%
same,Activity,Mus musculus [27],21.46%
same,Activity,Mus musculus [28],39.9%
